# Legend:
# Type in all cases: functional
# MDA-MB-231 = assay: Cytotoxicity against human MDA-MB-231 cells assessed as cell growth at 0.01 uM after 48 hrs by sulforhodamine B assay; details: MDA-MB-231, 48 h, read-out: Activity
# HL-60(TB) = assay: Cytotoxicity against human HL-60(TB) cells assessed as cell growth at 100 nM after 48 hrs by sulforhodamine B assay; details: HL-60, 48 h, read-out: Activity
# Procedure, shortened: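 NCI 60-cell panel. Cells are grown in RPMI 1640 with 5% FBS and 2 mM L-glutamine, seeded at 5000–40,000 cells/well according to doubling time, and preincubated 24 h. Time-zero plates are TCA-fixed. Compound from DMSO stock is given at five 10-fold or 1/2-log concentrations for 48 h at 37 °C, 5% CO2. Suspension cells are fixed with 80% TCA (final 16%) and SRB-stained, with absorbance at 515 nm. Percent growth is derived from Tz, control and test readings.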
# Malme-3M = assay: Cytotoxicity against human MALME-3M cells assessed as cell growth at 10 uM after 48 hrs by sulforhodamine B assay; details: read-out: Activity
# EKVX = assay: Cytotoxicity against human EKVX cells assessed as cell growth at 0.01 uM after 48 hrs by sulforhodamine B assay; details: read-out: Activity
# DU-145 = assay: Cytotoxicity against human DU145 cells assessed as cell growth at 0.001 uM after 48 hrs by sulforhodamine B assay; details: DU-145, 48 h, read-out: Activity
# HOP-62 = assay: Cytotoxicity against human HOP62 cells assessed as cell growth at 0.01 uM after 48 hrs by sulforhodamine B assay; details: HOP-62, 48 h, read-out: Activity
# UACC-257 = assay: Cytotoxicity against human UACC257 cells assessed as cell growth at 1 uM after 48 hrs by sulforhodamine B assay; details: UACC-257, 48 h, read-out: Activity
# [1] = Cytotoxicity against human Hs 578T cells assessed as cell growth at 0.01 uM after 48 hrs by sulforhodamine B assay; details: read-out: Activity
# HCT-116 = assay: Cytotoxicity against human HCT116 cells assessed as cell growth at 10 uM; details: read-out: Activity
# Procedure, shortened: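 Single-dose NCI-60 screen at 10 µM. Cells were grown in RPMI 1640 with 5% FBS and 2 mM L-glutamine, then treated for 48 h at 37 °C. Protein was measured by SRB staining with absorbance at 515 nm. Percentage growth was recorded, and inhibition percentage was calculated as 100 minus growth percentage.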
# NCI-H522 [2] = assay: Cytotoxicity against human NCI-H522 cells assessed as cell growth at 10 uM; details: read-out: Activity
# Procedure, shortened: (§1)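 NCI-60 screen: cells grown in RPMI 1640 with 5% FBS and 2 mM L-glutamine, plated at 5000–40,000 cells/well according to doubling time, and preincubated 24 h at 37 °C, 5% CO2. The single 10 µM dose (DMSO stock) was added, then incubated 48 h. Cells were TCA-fixed and stained with 0.4% SRB, read at 515 nm, and growth % calculated against time-zero and control plates.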
# NCI-H522 [3] = assay: Cytotoxicity against human NCI-H522 cells assessed as cell growth at 10 uM after 48 hrs by sulforhodamine B assay; details: NCI-H522, 48 h, read-out: Activity
# MDA-MB-468 [4] = assay: Cytotoxicity against human MDA-MB-468 cells assessed as cell growth at 100 nM after 48 hrs by sulforhodamine B assay; details: MDA-MB-468, 48 h, read-out: Activity
# MDA-MB-468 [5] = assay: Cytotoxicity against human MDA-MB-468 cells assessed as cell growth at 1 uM after 48 hrs by sulforhodamine B assay; details: MDA-MB-468, 48 h, read-out: Activity
# ACHN = assay: Cytotoxicity against human ACHN cells assessed as cell growth at 0.001 uM after 48 hrs by sulforhodamine B assay; details: read-out: Activity
# Procedure, shortened: (§2)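 NCI-60 five-dose screen. Cells were grown in RPMI 1640 with 5% FBS and 2 mM L-glutamine, plated at 5000–40,000 cells/well and preincubated for 24 h. Time-zero plates were TCA-fixed. DMSO-solubilized drug was added at five concentrations (10-fold or ½-log serial dilutions) for 48 h at 37 °C, 5% CO2. Cells were TCA-fixed, stained with 0.4% SRB and read at 515 nm. Percent growth used time-zero, control and test absorbances.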
# CCRF-CEM = assay: Cytotoxicity against human CCRF-CEM cells assessed as cell growth at 10 uM after 48 hrs by sulforhodamine B assay; details: read-out: Activity; procedure, shortened: as §2
# PC-3 = assay: Growth inhibition of human PC3 cells after 48 hrs by sulforhodamine B assay; details: PC-3, 48 h
# Procedure, shortened: (§3)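 NCI 60-cell screen, five-dose mode. Cells grown in RPMI 1640 with 5% FBS and 2 mM L-glutamine and plated at 5000-40,000 cells/well according to doubling time. After 24 h preincubation, a Tz plate was TCA-fixed. Five concentrations (10-fold or 1/2 log dilutions) were applied for 48 h at 37 °C. SRB staining read at 515 nm. IC50 taken from [(Ti-Tz)/(C-Tz)]×100 = 50.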
# U-251 = assay: Cytotoxicity against human U251 cells assessed as cell growth at 100 nM after 48 hrs by sulforhodamine B assay; details: U-251, 48 h, read-out: Activity
# HOP-92 [6] = assay: Cytotoxicity against human HOP92 cells assessed as cell growth at 1 uM after 48 hrs by sulforhodamine B assay; details: HOP-92, 48 h, read-out: Activity
# A549 = assay: Cytotoxicity against human A549 cells assessed as cell growth at 100 nM after 48 hrs by sulforhodamine B assay; details: A549, 48 h, read-out: Activity; procedure, shortened: as §2
# SK-MEL-28 = assay: Cytotoxicity against human SK-MEL-28 cells assessed as cell growth at 10 uM; details: read-out: Activity; procedure, shortened: as §1
# HOP-92 [7] = assay: Cytotoxicity against human HOP92 cells assessed as cell growth at 0.001 uM after 48 hrs by sulforhodamine B assay; details: HOP-92, 48 h, read-out: Activity
# OVCAR-3 = assay: Cytotoxicity against human OVCAR-3 cells assessed as cell growth at 10 uM after 48 hrs by sulforhodamine B assay; details: OVCAR-3, 48 h, read-out: Activity
# LOX IMVI = assay: Cytotoxicity against human LOXIMVI cells assessed as cell growth at 10 uM; details: read-out: Activity; procedure, shortened: as §1
# IGROV-1 = assay: Growth inhibition of human IGROV1 cells after 48 hrs by sulforhodamine B assay; details: IGROV-1, 48 h; procedure, shortened: as §3
# KM12 = assay: Growth inhibition of human KM12 cells after 48 hrs by sulforhodamine B assay; details: KM12, 48 h; procedure, shortened: as §3
# OVCAR-5 [8] = assay: Cytotoxicity against human OVCAR5 cells assessed as cell growth at 0.01 uM after 48 hrs by sulforhodamine B assay; details: OVCAR-5, 48 h, read-out: Activity
# NCI-H322M = assay: Cytotoxicity against human NCI-H322M cells assessed as cell growth at 1 uM after 48 hrs by sulforhodamine B assay; details: read-out: Activity
# OVCAR-5 [9] = assay: Cytotoxicity against human OVCAR5 cells assessed as cell growth at 10 uM; details: read-out: Activity; procedure, shortened: as §1
# [10] = Cytotoxicity against human […] cells assessed as cell growth at 0.001 uM after 48 hrs by sulforhodamine B assay; details: read-out: Activity
# [11] = read-out: LC50 (the source's name)
compound,measurement,setting,value
COc1cc(C)cc(-c2c(-c3ccnc(-c4ccc(N(C)C)cc4)c3)cnn2CC#N)c1,growth at 0.01 µM,MDA-MB-231,88%
same,growth at 0.1 µM,HL-60(TB),-26%
same,growth at 10 µM,Malme-3M,13%
same,growth at 0.01 µM,EKVX,81%
same,growth at 0.001 µM,DU-145,102%
same,growth at 0.01 µM,HOP-62,62%
same,growth at 1 µM,UACC-257,29%
same,growth at 0.01 µM,[1],58%
same,growth at 10 µM,HCT-116,-32.4%
same,growth at 10 µM,NCI-H522 [2],-23.6%
same,growth at 10 µM,NCI-H522 [3],-52%
same,growth at 0.1 µM,MDA-MB-468 [4],-50%
same,growth at 1 µM,MDA-MB-468 [5],-57%
same,growth at 0.001 µM,ACHN,98%
same,growth at 10 µM,CCRF-CEM,8%
same,GI50,PC-3,52.3 nM
same,LC50 (concentration giving 50% net cell kill),PC-3,> 100000 nM
same,TGI,PC-3,> 100000 nM
same,growth at 0.1 µM,U-251,6%
same,growth at 1 µM,HOP-92 [6],-20%
same,growth at 0.1 µM,A549,10%
same,growth at 10 µM,SK-MEL-28,42.1%
same,growth at 0.001 µM,HOP-92 [7],26%
same,growth at 10 µM,OVCAR-3,1%
same,growth at 10 µM,LOX IMVI,4.55%
same,GI50,IGROV-1,60.8 nM
same,TGI,IGROV-1,40900 nM
same,CC50,IGROV-1; [11],> 100000 nM
same,GI50,KM12,47.5 nM
same,TGI,KM12,264 nM
same,CC50,KM12; [11],> 100000 nM
same,growth at 0.01 µM,OVCAR-5 [8],73%
same,growth at 1 µM,NCI-H322M,34%
same,growth at 10 µM,OVCAR-5 [9],77.7%
same,growth at 0.001 µM,[10],100%

# Source: ChEMBL document CHEMBL1165950, “Design and synthesis of new potent anticancer pyrazoles with high FLT3 kinase inhibitory selectivity” (Bioorg Med Chem, 2010)
